Data reported in ChEMBL document CHEMBL2157894, “Antileishmanial bis-arylimidamides: DB766 analogs modified in the linker region and bis-arylimidamide structure-activity relationships” (Bioorg Med Chem Lett, 2012).

Tests used:
Mus musculus [1] = test: Toxicity in BALB/c mouse assessed as adverse effects at 30 mg/kg/day, ip administered for 5 days; type: organism-based; set-up: route intraperitoneal; conditions: in vivo, 120 h
Leishmania amazonensis = test: Antileishmanial activity against amastigote form of Leishmania amazonensis expressing beta-lactamase infected in CD1 mouse macrophages after 72 hrs by nitrocefin-based spectrophotometric analysis; type: functional, organism-based
Procedure, shortened: (§1)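 Intracellular amastigotes in macrophages; absorbance read-out with uninfected and infected control wells; IC50 from dose–response curves; mean ± SD of at least three determinations, each run in triplicate.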

J774 = test: Cytotoxicity against mouse J774 cells; type: cell-based
Procedure, shortened: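 J774 macrophages exposed to compounds; IC50 reported in nM as mean ± SD of at least three determinations.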

Leishmania donovani [2] = test: Antileishmanial activity against amastigote form of Leishmania donovani LV82 expressing beta-lactamase infected in CD1 mouse macrophages after 72 hrs by nitrocefin-based spectrophotometric analysis; type: functional, organism-based; conditions: LV82, 72 h; procedure, shortened: as §1
[3] = Selectivity index, ratio of IC50 for mouse J774 cells to IC50 for Leishmania donovani; type: toxicity, cell-based; conditions: J774 cells versus Leishmania donovani, read-out: Ratio IC50
Procedure, shortened: (§2)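 SI calculated as IC50 against J774 macrophages divided by IC50 against intracellular Leishmania, each IC50 from mean of at least three determinations.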

Leishmania donovani [4] = test: Antileishmanial activity against promastigote form of Leishmania donovani LV82 infected in BALB/c mouse assessed as reduction in liver parasitemia at 30 mg/kg/day, ip administered for 5 days starting 1 week post-infection measured after 2 weeks relative to untreated control; type: functional; set-up: scale not given: the % may be the effect or the level left; conditions: route intraperitoneal
Procedure, shortened: (§3)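 Female BALB/c mice infected with L. donovani; treated daily for five days starting one week post infection, test agent ip in water, miltefosine orally at 10 mg/kg/day; liver parasitemia counted microscopically two weeks post infection; % reduction versus infected untreated controls; groups of four, mean ± SD; P<0.05 versus untreated.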

[5] = Selectivity index, ratio of IC50 for mouse J774 cells to IC50 for Leishmania amazonensis; type: toxicity, cell-based; conditions: J774 cells versus Leishmania amazonensis, read-out: Ratio IC50; procedure, shortened: as §2
Mus musculus [6] = test: Toxicity in BALB/c mouse assessed as tremors at 30 mg/kg/day, ip measured from day 2 to 3; type: organism-based; set-up: route intraperitoneal; conditions: in vivo
Mus musculus [7] = test: Toxicity in BALB/c mouse assessed as hyperactivity at 30 mg/kg/day, ip measured from day 2 to 3; type: organism-based; set-up: route intraperitoneal; conditions: in vivo
Mus musculus [8] = test: Toxicity in BALB/c mouse assessed as mortality at 30 mg/kg, ip measured within 24 hrs; type: organism-based; set-up: dose 30 mg/kg, route intraperitoneal; conditions: in vivo
Mus musculus [9] = test: Gastrointestinal toxicity in BALB/c mouse assessed as black and swollen colon at 30 mg/kg, ip measured within 24 hrs by necroscopic analysis; type: organism-based; set-up: dose 30 mg/kg, route intraperitoneal; conditions: in vivo
Mus musculus [10] = test: Gastrointestinal toxicity in BALB/c mouse assessed as black and swollen stomach at 30 mg/kg, ip measured within 24 hrs by necroscopic analysis; type: organism-based; set-up: dose 30 mg/kg, route intraperitoneal; conditions: in vivo
Mus musculus [11] = test: Gastrointestinal toxicity in BALB/c mouse assessed as black and swollen intestine at 30 mg/kg, ip measured within 24 hrs by necroscopic analysis; type: organism-based; set-up: dose 30 mg/kg, route intraperitoneal; conditions: in vivo
Leishmania donovani [12] = test: Antileishmanial activity against promastigote form of Leishmania donovani LV82 infected in BALB/c mouse assessed as reduction in liver parasitemia at 10 mg/kg/day, po administered for 5 days relative to untreated control; type: functional; set-up: scale not given: the % may be the effect or the level left; procedure, shortened: as §3

| SMILES | IC50 (Leishmania amazonensis) [nM] | IC50 (J774) [nM] | IC50 (Leishmania donovani [2]) [nM] | selectivity ratio [3] | selectivity ratio [5] | Activity (Mus musculus [6]) | Activity (Mus musculus [7]) | other results |
| --- | --- | --- | --- | --- | --- | --- | --- | --- |
| CC(C)Oc1cc(-c2ccc(-c3ccc(NC(=N)c4ccccn4)c(OC(C)C)c3)o2)ccc1NC(=N)c1ccccn1.CS(=O)(=O)O | 290 | 10000 | 26 | 385 | – | – | – | Activity (Mus musculus [1]): Non-toxic; Activity (Leishmania donovani [4]): 32% |
| COc1cc(NC(=N)c2ccccn2)ccc1-c1ccc(-c2ccc(NC(=N)c3ccccn3)cc2OC(C)C)o1.CS(=O)(=O)O | 110 | 14000 | 7 | 2000 | 127 | Toxic | Toxic | – |
| CS(=O)(=O)O.Cc1cc(NC(=N)c2ccccn2)ccc1-c1ccc(-c2ccc(NC(=N)c3ccccn3)cc2OC(C)C)o1 | 49 | 13000 | 21 | 619 | 265 | Toxic | Toxic | – |
| CC(C)Oc1cc(NC(=N)c2ccccn2)ccc1-c1ccc(-c2ccc(NC(=N)c3ccccn3)cc2F)o1.CS(=O)(=O)O | 190 | 27000 | 150 | 180 | 142 | Toxic | Toxic | – |
| CC(C)Oc1cc(NC(=N)c2ccccn2)ccc1-c1ccc(-c2ccc(NC(=N)c3ccccn3)cc2)o1.CS(=O)(=O)O | 93 | 11000 | 5.3 | 2080 | 115 | – | – | Activity (Mus musculus [8]): Toxic; Activity (Mus musculus [9]): Toxic; Activity (Mus musculus [10]): Toxic; Activity (Mus musculus [11]): Toxic |
| C[C@@H]1[C@H](O)[C@@H](C)/C=C/C=C/C=C/C=C/C=C/C=C/C=C/[C@H](O[C@@H]2O[C@H](C)[C@@H](O)[C@H](N)[C@@H]2O)C[C@@H]2O[C@](O)(C[C@@H](O)C[C@@H](O)[C@H](O)CC[C@@H](O)C[C@@H](O)CC(=O)O[C@H]1C)C[C@H](O)[C@H]2C(=O)O [AMPHOTERICIN B] | – | – | 45 | – | – | – | – | – |
| CCCCCCCCCCCCCCCCOP(=O)([O-])OCC[N+](C)(C)C [MILTEFOSINE] | – | – | – | – | – | – | – | Activity (Leishmania donovani [12]): 96% |
| COc1cc([C@@H]2c3cc4c(cc3[C@H](O)[C@H]3COC(=O)[C@H]23)OCO4)cc(OC)c1OC [PODOFILOX] | – | 18 | – | – | – | – | – | – |
